Test results as given in ChEMBL document CHEMBL4699494, “Design, synthesis and evaluation of novel indirubin-based N-hydroxybenzamides, N-hydroxypropenamides and N-hydroxyheptanamides as histone deacetylase inhibitors and antitumor agents” (Bioorg Med Chem Lett, 2020).
Structures can show the parent of a compound that is named as a salt. Activity calls are given as the source filed them. No cut-off for these calls is given here.

Key:
[1] = tested on: SW-620; assay: Cytotoxicity against human SW620 cells by colorimetric method; type: functional, cell-based
[2] = target: Histone deacetylase; assay: Inhibition of HDAC in human HeLa nuclear extract using fluoroscence-labeled acetylated peptide as substrate by fluorometric assay; type: subcellular, Nucleus
[3] = tested on: NCI-H23; assay: Cytotoxicity against human NCI-H23 cells by colorimetric method; type: functional, cell-based
[4] = tested on: PC-3; assay: Cytotoxicity against human PC3 cells by colorimetric method; type: functional, cell-based
[5] = tested on: NCI-H23; assay: Potency index, ratio of adriamycin IC50 to compound IC50 for human NCI-H23 cells by colorimetric method; type: functional
How it was run: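 Growth inhibition of cancer cells read by a colorimetric method with slight modifications. IC50 is the concentration giving 50% reduction in cell growth, computed by the Probits method and averaged over three independent experiments. The index is the reference drug's IC50 divided by the compound's IC50 in the same cell line.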

[6] = tested on: SW-620; assay: Induction of apoptosis in human SW620 cells assessed as early apoptotic cells by flow cytometry; type: functional, cell-based
[7] = target: Histone deacetylase 2 (Homo sapiens, UniProt Q92769); assay: Inhibition of HDAC2 (unknown origin)
Sequence of Histone deacetylase 2 (Q92769 whole entry): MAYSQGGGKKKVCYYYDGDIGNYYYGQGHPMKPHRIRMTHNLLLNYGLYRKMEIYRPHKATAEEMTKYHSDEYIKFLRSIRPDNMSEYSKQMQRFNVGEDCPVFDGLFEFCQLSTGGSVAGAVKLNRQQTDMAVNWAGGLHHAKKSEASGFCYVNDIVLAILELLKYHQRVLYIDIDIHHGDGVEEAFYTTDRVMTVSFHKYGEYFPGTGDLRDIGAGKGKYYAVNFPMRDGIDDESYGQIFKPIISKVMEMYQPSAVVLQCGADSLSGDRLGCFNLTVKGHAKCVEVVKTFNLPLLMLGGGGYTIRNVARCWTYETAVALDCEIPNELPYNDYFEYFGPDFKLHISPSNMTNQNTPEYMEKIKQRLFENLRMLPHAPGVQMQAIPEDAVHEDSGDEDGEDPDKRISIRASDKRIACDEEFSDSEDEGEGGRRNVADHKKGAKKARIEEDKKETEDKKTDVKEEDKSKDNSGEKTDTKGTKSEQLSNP

[8] = target: T1, Protein deacetylase HDAC6 (Homo sapiens, UniProt Q9UBN7); assay: Inhibition of HDAC6 (unknown origin)
T1 sequence (Q9UBN7 whole entry): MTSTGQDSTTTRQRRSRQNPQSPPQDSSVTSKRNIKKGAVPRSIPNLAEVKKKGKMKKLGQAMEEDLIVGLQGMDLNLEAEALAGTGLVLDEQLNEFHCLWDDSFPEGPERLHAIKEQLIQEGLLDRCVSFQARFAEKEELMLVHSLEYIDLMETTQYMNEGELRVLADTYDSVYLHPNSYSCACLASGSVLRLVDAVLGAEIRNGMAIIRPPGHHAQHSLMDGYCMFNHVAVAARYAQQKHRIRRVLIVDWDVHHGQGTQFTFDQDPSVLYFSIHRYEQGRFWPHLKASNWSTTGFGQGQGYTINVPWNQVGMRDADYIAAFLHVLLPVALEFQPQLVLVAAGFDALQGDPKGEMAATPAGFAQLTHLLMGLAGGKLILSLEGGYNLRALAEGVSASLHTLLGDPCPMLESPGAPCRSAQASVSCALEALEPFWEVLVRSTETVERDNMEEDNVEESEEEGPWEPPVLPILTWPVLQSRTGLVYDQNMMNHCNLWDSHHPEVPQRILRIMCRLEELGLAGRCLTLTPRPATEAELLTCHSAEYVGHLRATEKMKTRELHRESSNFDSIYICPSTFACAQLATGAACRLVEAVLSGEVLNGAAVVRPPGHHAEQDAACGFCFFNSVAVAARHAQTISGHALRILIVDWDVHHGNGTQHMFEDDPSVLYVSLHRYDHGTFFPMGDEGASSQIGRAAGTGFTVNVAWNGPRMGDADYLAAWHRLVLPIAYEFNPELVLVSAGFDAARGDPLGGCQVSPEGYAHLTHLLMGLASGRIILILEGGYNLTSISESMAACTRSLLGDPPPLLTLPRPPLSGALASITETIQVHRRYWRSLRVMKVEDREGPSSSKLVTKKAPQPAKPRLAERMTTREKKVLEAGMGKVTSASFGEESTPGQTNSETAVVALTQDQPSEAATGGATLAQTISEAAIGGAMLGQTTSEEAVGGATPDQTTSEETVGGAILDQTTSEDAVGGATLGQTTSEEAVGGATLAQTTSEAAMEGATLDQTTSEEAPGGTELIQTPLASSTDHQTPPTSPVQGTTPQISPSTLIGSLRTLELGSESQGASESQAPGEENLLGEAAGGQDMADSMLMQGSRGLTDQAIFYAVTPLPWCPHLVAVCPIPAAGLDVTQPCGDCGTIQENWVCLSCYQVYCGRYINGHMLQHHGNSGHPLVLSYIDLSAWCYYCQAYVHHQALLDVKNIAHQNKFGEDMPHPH

[9] = tested on: SW-620; assay: Induction of cell cycle arrest in human SW-620 cells assessed as accumulation at G0/G1 phase by flow cytometry; type: functional, cell-based
[10] = species on record: Homo sapiens; assay: Selectivity index, ratio of IC50 for HDAC2 (unknown origin) to IC50 for HDAC6 (unknown origin)
[11] = tested on: SW-620; assay: Induction of cell cycle arrest in human SW-620 cells assessed as accumulation at S phase by flow cytometry; type: functional, cell-based

Row | Structure (SMILES) | IC50 [2] [µM] | IC50 [7] [µM] | IC50 [8] [µM] | Ratio IC50 [10] | IC50 [1] [µM] | IC50 [3] [µM] | IC50 [4] [µM] | Ratio IC50 [5] | Activity [6] | Activity [9] | Activity [11]
1 | COc1ccc2c(c1)/C(=C1/Nc3ccccc3/C1=N\O)C(=O)N2CCCCCCC(=O)NO | 0.021 |  |  |  | 0.03 | 0.07 | 0.05 | <=10 |  |  | 
2 | O=C(CCCCCCN1C(=O)/C(=C2\Nc3ccccc3\C2=N/O)c2cc(Cl)ccc21)NO | 0.003 |  |  |  | 0.06 | 0.03 | 0.09 | <=10 |  |  | 
3 | Cc1ccc2c(c1)/C(=C1/Nc3ccccc3/C1=N\O)C(=O)N2CCCCCCC(=O)NO | 0.018 |  |  |  | 0.05 | 0.01 | 0.08 | <=10 |  |  | 
4 | O=C(CCCCCCN1C(=O)/C(=C2\Nc3ccccc3\C2=N/O)c2cccc(Cl)c21)NO | 0.007 |  |  |  | 0.09 | 0.05 | 0.03 | <=10 |  |  | 
5 | O=C(CCCCCCN1C(=O)/C(=C2\Nc3ccccc3\C2=N/O)c2cc(Br)ccc21)NO | 0.004 |  |  |  | 0.09 | 0.009 | 0.03 | <=10 |  |  | 
6 | O=C(CCCCCCC(=O)Nc1ccccc1)NO |  |  |  |  |  |  |  |  | Active |  | 
7 | O=C(NO)c1ccc(CN2C(=O)/C(=C3\Nc4ccccc4\C3=N/O)c3ccccc32)cc1 | 0.195 | 0.205 | 0.007 | 29 | 0.07 | 0.07 | 0.06 | <=10 |  | Active | 
8 | O=C1Nc2ccccc2/C1=C1/Nc2ccccc2/C1=N\O |  |  |  |  | 13.5 | 11.2 | 15.8 |  |  |  | 
9 | O=C(CCCCCCN1C(=O)/C(=C2\Nc3ccccc3\C2=N/O)c2cc(F)ccc21)NO | 0.014 |  |  |  | 0.08 | 0.008 | 0.012 | <=10 |  |  | 
10 | COc1cccc2c1C(=O)c1c(O)c3c(c(O)c1C2=O)C[C@@](O)(C(=O)CO)C[C@@H]3O[C@H]1C[C@H](N)[C@H](O)[C@H](C)O1 [DOXORUBICIN HYDROCHLORIDE] |  |  |  |  | 0.09 | 0.09 | 0.09 |  |  |  | 
11 | O=C(CCCCCCN1C(=O)/C(=C2\Nc3ccccc3\C2=N/O)c2ccccc21)NO | 0.022 |  |  |  | 0.09 | 0.09 | 0.05 | <=10 | Active |  | 

Now from value to compound, other results behind:

Row | IC50 [2] [µM] | IC50 [7] [µM] | IC50 [8] [µM] | Ratio IC50 [10] | Structure (SMILES) | IC50 [1] [µM] | IC50 [3] [µM] | IC50 [4] [µM] | Ratio IC50 [5] | Activity [6] | Activity [9] | Activity [11]
12 | 0.025 | 0.031 | 0.03 |  | COc1ccc2c(c1)/C(=C1/Nc3ccccc3/C1=N\O)C(=O)N2Cc1ccc(C(=O)NO)cc1 | 0.04 | 0.09 | 0.03 | <=10 |  |  | 
13 | 0.071 | 0.088 | 0.049 |  | O=C(NO)c1ccc(CN2C(=O)/C(=C3\Nc4ccccc4\C3=N/O)c3cccc(Cl)c32)cc1 | 0.09 | 0.06 | 0.06 | <=10 |  |  | 
14 | 0.095 |  |  |  | O=C(/C=C/c1ccc(CN2C(=O)/C(=C3\Nc4ccccc4\C3=N/O)c3ccccc32)cc1)NO | 0.05 | 0.009 | 0.05 | <=10 | Active | Active | Active
15 | 0.422 |  |  |  | O=C(/C=C/c1ccc(CN2C(=O)/C(=C3\Nc4ccccc4\C3=N/O)c3cc(F)ccc32)cc1)NO | 0.05 | 0.008 | 0.05 | <=10 |  |  | 
16 | 0.005 | 0.021 | 0.02 |  | Cc1ccc2c(c1)/C(=C1/Nc3ccccc3/C1=N\O)C(=O)N2Cc1ccc(C(=O)NO)cc1 | 0.03 | 0.01 | 0.09 | <=10 |  |  | 
17 | 0.005 |  |  |  | COc1ccc2c(c1)/C(=C1/Nc3ccccc3/C1=N\O)C(=O)N2Cc1ccc(/C=C/C(=O)NO)cc1 | 0.04 | 0.05 | 0.03 | <=10 |  |  | 
18 | 0.174 | 0.187 | 0.016 | 11.7 | O=C(NO)c1ccc(CN2C(=O)/C(=C3\Nc4ccccc4\C3=N/O)c3cc(Cl)ccc32)cc1 | 0.06 | 0.05 | 0.05 | <=10 |  |  | 
19 | 0.318 |  |  |  | O=C(/C=C/c1ccc(CN2C(=O)/C(=C3\Nc4ccccc4\C3=N/O)c3cc(Cl)ccc32)cc1)NO | 0.08 | 0.007 | 0.06 | <=10 |  |  | 
20 | 0.604 |  |  |  | O=C(/C=C/c1ccc(CN2C(=O)/C(=C3\Nc4ccccc4\C3=N/O)c3cccc(Cl)c32)cc1)NO | 0.06 | 0.05 | 0.09 | <=10 |  |  | 
21 | 0.02 |  |  |  | Cc1ccc2c(c1)/C(=C1/Nc3ccccc3/C1=N\O)C(=O)N2Cc1ccc(/C=C/C(=O)NO)cc1 | 0.05 | 0.01 | 0.06 | <=10 |  |  | 
22 | 0.039 | 0.075 | 0.024 |  | O=C(NO)c1ccc(CN2C(=O)/C(=C3\Nc4ccccc4\C3=N/O)c3cc(Br)ccc32)cc1 | 0.07 | 0.007 | 0.05 | <=10 |  |  | 
23 | 0.183 |  |  |  | O=C(/C=C/c1ccc(CN2C(=O)/C(=C3\Nc4ccccc4\C3=N/O)c3cc(Br)ccc32)cc1)NO | 0.06 | 0.009 | 0.09 | <=10 |  |  | 
24 | 0.218 | 0.194 | 0.043 | 4.5 | O=C(NO)c1ccc(CN2C(=O)/C(=C3\Nc4ccccc4\C3=N/O)c3cc(F)ccc32)cc1 | 0.02 | 0.03 | 0.05 | <=10 |  |  | 
